{"source": "ChEMBL document CHEMBL1125596", "about": "“3-Alkyl-4-aminobutyric acids: the first class of anticonvulsant agents that activates L-glutamic acid decarboxylase” (1991)", "key": {"[1]": {"experiment": "Tested for activation of Glutamate decarboxylase; the ratio of Vmax in the presence of activators to the Vmax in the absence of activators at a concentration of 2.5 mM.", "method_in_brief": "(§1)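 Purified GAD (57 µg; sp act. 7.8 nmol/min·mg), 50 mM potassium phosphate pH 7.2, 37 °C, 60 min. Substrate L-glutamate 0.5–0.10 mM spiked with [1-14C]-L-glutamate. Activator at 2.5–0.05 mM. Reaction quenched with 6 M H2SO4; released 14CO2 trapped in KOH center well and counted. Vmax taken from 1/dpm vs 1/[glutamate] plots. Activation is Vmax(+activator)/Vmax(none) ×100%.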"}, "[2]": {"experiment": "Tested for activation of Glutamate decarboxylase; the ratio of Vmax in the presence of activators to the Vmax in the absence of activators at a concentration of 250 uM.", "method_in_brief": "as §1"}, "[3]": {"experiment": "Tested for activation of Glutamate decarboxylase; the ratio of Vmax in the presence of activators to the Vmax in the absence of activators at a concentration of 1.0 mM.", "method_in_brief": "as §1"}, "[4]": {"experiment": "Compound was tested for anticonvulsant activity in Mice by iv administration at the dose of 100 mg/kg.", "assay_type": "functional, Mus musculus", "method_in_brief": "(§2)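 Male CF-1 mice (20-28 g), compound given iv. 120 min later, low-intensity corneal electroshock (17 mA base-to-peak sinusoidal, 0.2 s). Protection was scored as prevention of hindlimb tonic extensor seizure and reported as number protected/number tested.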"}, "[5]": {"experiment": "Compound was tested for anticonvulsant activity in Mice by iv administration at the dose of 100 mg/kg; 6/10", "assay_type": "functional, Mus musculus", "method_in_brief": "as §2"}, "[6]": {"experiment": "Compound was tested for activation of Glutamate decarboxylase which is the ratio of Vmax in the presence of activators to the Vmax in the absence of activators at a concentration of 500 uM.", "method_in_brief": "as §1"}, "[7]": {"experiment": "Compound was tested for activation of Glutamate decarboxylase which is the ratio of Vmax in the presence of activators to the Vmax in the absence of activators at a concentration of 100 uM.", "method_in_brief": "as §1"}, "[8]": {"experiment": "Compound was tested for anticonvulsant activity in Mice by iv administration at the dose of 100 mg/kg; 5/10", "assay_type": "functional, Mus musculus", "method_in_brief": "as §2"}, "[9]": {"experiment": "Compound was tested for anticonvulsant activity in Mice by iv administration at the dose of 30 mg/kg; 2/10", "assay_type": "functional, Mus musculus", "method_in_brief": "as §2"}, "[10]": {"experiment": "Compound was tested for anticonvulsant activity in Mice by iv administration at the dose of 100 mg/kg", "assay_type": "functional, Mus musculus", "method_in_brief": "as §2"}, "[11]": {"experiment": "Compound was tested for anticonvulsant activity in Mice by iv administration at the dose of 100 mg/kg; 2/10", "assay_type": "functional, Mus musculus", "method_in_brief": "as §2"}, "[12]": {"experiment": "Compound was tested for anticonvulsant activity in Mice by iv administration at the dose of 100 mg/kg; 4/10", "assay_type": "functional, Mus musculus", "method_in_brief": "as §2"}, "[13]": {"experiment": "Compound was tested for anticonvulsant activity in Mice by iv administration at the dose of 100 mg/kg; 3/5", "assay_type": "functional, Mus musculus", "method_in_brief": "as §2"}, "[14]": {"experiment": "Compound was tested for anticonvulsant activity in Mice by iv administration at the dose of 14.4 mg/kg; 9/10", "assay_type": "functional, Mus musculus", "method_in_brief": "as §2"}, "[15]": {"experiment": "Compound was tested for anticonvulsant activity in Mice by iv administration at the dose of 100 mg/kg; 0/10", "assay_type": "functional, Mus musculus", "method_in_brief": "as §2"}, "[16]": {"experiment": "Compound was tested for activation of Glutamate decarboxylase which is the ratio of Vmax in the presence of activators to the Vmax in the absence of activators at a concentration of 50 uM.", "method_in_brief": "as §1"}}}
{"molecule": "C[C@H](CN)CC(=O)O", "values": [{"measurement": "Activity", "setting": "[1]", "value": 170}, {"measurement": "Activity", "setting": "[2]", "value": 103}, {"measurement": "Activity", "setting": "[3]", "value": 118}, {"measurement": "No. of animals protected", "setting": "[4]", "value": 5}]}
{"molecule": "CC(C)C(CN)CC(=O)O", "note": "(stereo not drawn)", "values": [{"measurement": "Activity", "setting": "[1]", "value": 140}, {"measurement": "Activity", "setting": "[2]", "value": 104}, {"measurement": "Activity", "setting": "[3]", "value": 108}, {"measurement": "No. of animals protected", "setting": "[5]", "value": 6}]}
{"molecule": "CCCCCNCC(N)=O", "values": [{"measurement": "Activity", "setting": "[1]", "value": 230}, {"measurement": "Activity", "setting": "[2]", "value": 126}, {"measurement": "Activity", "setting": "[3]", "value": 170}]}
{"molecule": "CCC(CN)CC(=O)O", "note": "(stereo not drawn)", "values": [{"measurement": "Activity", "setting": "[1]", "value": 172}, {"measurement": "Activity", "setting": "[2]", "value": 108}, {"measurement": "Activity", "setting": "[3]", "value": 128}, {"measurement": "No. of animals protected", "setting": "[4]", "value": 5}]}
{"molecule": "CC(C)(C)C(CN)CC(=O)O", "note": "(stereo not drawn)", "values": [{"measurement": "Activity", "setting": "[1]", "value": 295}, {"measurement": "Activity", "setting": "[6]", "value": 147}, {"measurement": "Activity", "setting": "[3]", "value": 174}, {"measurement": "Activity", "setting": "[7]", "value": 117}, {"measurement": "No. of animals protected", "setting": "[8]", "value": 5}]}
{"molecule": "NCC(CC(=O)O)C1CCCCC1", "note": "(stereo not drawn)", "values": [{"measurement": "Activity", "setting": "[1]", "value": 125}, {"measurement": "Activity", "setting": "[2]", "value": 100}, {"measurement": "Activity", "setting": "[3]", "value": 100}]}
{"molecule": "NCC1(CC(=O)O)CCCCC1", "values": [{"measurement": "Activity", "setting": "[1]", "value": 178}, {"measurement": "Activity", "setting": "[2]", "value": 105}, {"measurement": "Activity", "setting": "[3]", "value": 145}]}
{"molecule": "CCC(C)C(CN)CC(=O)O", "note": "(stereo not drawn)", "values": [{"measurement": "Activity", "setting": "[1]", "value": 169}, {"measurement": "Activity", "setting": "[2]", "value": 105}, {"measurement": "Activity", "setting": "[3]", "value": 119}, {"measurement": "No. of animals protected", "setting": "[9]", "value": 2}]}
{"molecule": "C[C@@H](CN)CC(=O)O", "values": [{"measurement": "Activity", "setting": "[1]", "value": 327}, {"measurement": "Activity", "setting": "[6]", "value": 185}, {"measurement": "Activity", "setting": "[3]", "value": 202}, {"measurement": "Activity", "setting": "[7]", "value": 128}, {"measurement": "No. of animals protected", "setting": "[10]", "value": 5}]}
{"molecule": "CC(C)(CN)CC(=O)O", "values": [{"measurement": "Activity", "setting": "[1]", "value": 174}, {"measurement": "Activity", "setting": "[2]", "value": 109}, {"measurement": "Activity", "setting": "[3]", "value": 125}, {"measurement": "No. of animals protected", "setting": "[4]", "value": 8}]}
{"molecule": "CCCCC(CN)CC(=O)O", "note": "(stereo not drawn)", "values": [{"measurement": "Activity", "setting": "[1]", "value": 178}, {"measurement": "Activity", "setting": "[2]", "value": 105}, {"measurement": "Activity", "setting": "[3]", "value": 117}, {"measurement": "No. of animals protected", "setting": "[11]", "value": 2}]}
{"molecule": "CC(C)(C)CC(CN)CC(=O)O", "note": "(stereo not drawn)", "values": [{"measurement": "Activity", "setting": "[1]", "value": 279}, {"measurement": "Activity", "setting": "[2]", "value": 130}, {"measurement": "Activity", "setting": "[3]", "value": 181}, {"measurement": "No. of animals protected", "setting": "[12]", "value": 4}]}
{"molecule": "CCCC(CN)CC(=O)O", "note": "(stereo not drawn)", "values": [{"measurement": "Activity", "setting": "[1]", "value": 156}, {"measurement": "Activity", "setting": "[2]", "value": 105}, {"measurement": "Activity", "setting": "[3]", "value": 112}, {"measurement": "No. of animals protected", "setting": "[13]", "value": 3}]}
{"molecule": "CC(C)CC(CN)CC(=O)O", "note": "(stereo not drawn)", "values": [{"measurement": "Activity", "setting": "[2]", "value": 109}, {"measurement": "No. of animals protected", "setting": "[14]", "value": 9}]}
{"molecule": "CC(C)CCC(CN)CC(=O)O", "note": "(stereo not drawn)", "values": [{"measurement": "Activity", "setting": "[1]", "value": 142}, {"measurement": "Activity", "setting": "[2]", "value": 109}, {"measurement": "Activity", "setting": "[3]", "value": 118}, {"measurement": "No. of animals protected", "setting": "[15]", "value": 0}]}
{"molecule": "CCCC(CCC)C(=O)O", "values": [{"measurement": "Activity", "setting": "[1]", "value": 207}, {"measurement": "Activity", "setting": "[6]", "value": 124}, {"measurement": "Activity", "setting": "[3]", "value": 138}, {"measurement": "Activity", "setting": "[7]", "value": 115}]}
{"molecule": "CC(CN)CC(=O)O", "note": "(stereo not drawn)", "values": [{"measurement": "Activity", "setting": "[1]", "value": 239}, {"measurement": "Activity", "setting": "[2]", "value": 128}, {"measurement": "Activity", "setting": "[6]", "value": 142}, {"measurement": "Activity", "setting": "[16]", "value": 107}, {"measurement": "Activity", "setting": "[3]", "value": 168}, {"measurement": "Activity", "setting": "[7]", "value": 118}, {"measurement": "No. of animals protected", "setting": "[4]", "value": 3}]}
